Measured values reported in paper PMC5741288 (Pain Reports, 2016).
Marks after values point to notes of the source that are not given here.

Assay: Treatment-emergent adverse events, tolerability
Assay type: in vivo, healthy men
Outline: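 Healthy men received single oral tablet doses (part 1: 1–225 mg; part 2: 10, 50 mg) or placebo under double-blind randomisation. Treatment-emergent adverse events were recorded along with clinical laboratory tests, ECG, oral temperature, vital signs and physical examinations, through follow-up.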

SMILES: CC(C)(O)c1ccccc1-c1ccc2[nH]c(/C=C/c3ccc(C(F)(F)F)cc3)nc2c1 [JNJ-39439335, trans-2-(2-{2-[2-(4-Trifluoromethyl-phenyl)-vinyl]-1H-benzimidazol-5-yl}-phenyl)-propan-2-ol]
- TEAE Burning sensation (part 1, 30 mg (N = 5)): 0 n (%)
- TEAE Chills (part 1, 30 mg (N = 5)): 0 n (%)
- TEAE Dizziness (part 1, 30 mg (N = 5)): 1 (20) n (%)
- TEAE Dizziness postural (part 1, 30 mg (N = 5)): 0 n (%)
- TEAE Dysgeusia (part 1, 30 mg (N = 5)): 1 (20) n (%)
- TEAE Fatigue (part 1, 30 mg (N = 5)): 0 n (%)
- TEAE Feeling cold (part 1, 30 mg (N = 5)): 5 (100) n (%)
- TEAE Feeling hot (part 1, 30 mg (N = 5)): 4 (80) n (%)
- TEAE Headache (part 1, 30 mg (N = 5)): 0 n (%)
- TEAE Hematoma (part 1, 30 mg (N = 5)): 0 n (%)
- TEAE Hyperhidrosis (part 1, 30 mg (N = 5)): 0 n (%)
- TEAE Hypoesthesia (part 1, 30 mg (N = 5)): 0 n (%)
- TEAE Hypogeusia (part 1, 30 mg (N = 5)): 0 n (%)
- TEAE Nausea (part 1, 30 mg (N = 5)): 0 n (%)
- TEAE Orthostatic hypotension (part 1, 30 mg (N = 5)): 1 (20) n (%)
- TEAE Paresthesia (part 1, 30 mg (N = 5)): 0 n (%)
- TEAE Pruritus (part 1, 30 mg (N = 5)): 0 n (%)
- TEAE Pyrexia (part 1, 30 mg (N = 5)): 3 (60) n (%)
- TEAE Rhinitis (part 1, 30 mg (N = 5)): 0 n (%)
- TEAE Thermal burn (part 1, 30 mg (N = 5)): 1 (20) n (%)
- TEAE Thermohypoesthesia (part 1, 30 mg (N = 5)): 3 (60) n (%)
- Total no. participants with AEs (part 1, 30 mg (N = 5)): 5 (100) n (%)
- TEAE Agusia (part 1, 60 mg (N = 6)): 0 n (%)
- TEAE Back pain (part 1, 60 mg (N = 6)): 0 n (%)
- TEAE Burning sensation (part 1, 60 mg (N = 6)): 0 n (%)
- TEAE Chills (part 1, 60 mg (N = 6)): 0 n (%)
- TEAE Dizziness (part 1, 60 mg (N = 6)): 0 n (%)
- TEAE Dizziness postural (part 1, 60 mg (N = 6)): 0 n (%)
- TEAE Dysgeusia (part 1, 60 mg (N = 6)): 1 (17) n (%)
- TEAE Fatigue (part 1, 60 mg (N = 6)): 0 n (%)
- TEAE Feeling cold (part 1, 60 mg (N = 6)): 4 (67) n (%)
- TEAE Feeling hot (part 1, 60 mg (N = 6)): 1 (17) n (%)
- TEAE Headache (part 1, 60 mg (N = 6)): 0 n (%)
- TEAE Hematoma (part 1, 60 mg (N = 6)): 0 n (%)
- TEAE Hyperhidrosis (part 1, 60 mg (N = 6)): 0 n (%)
- TEAE Hypoesthesia (part 1, 60 mg (N = 6)): 1 (17) n (%)
- TEAE Hypogeusia (part 1, 60 mg (N = 6)): 0 n (%)
- TEAE Nausea (part 1, 60 mg (N = 6)): 1 (17) n (%)
- TEAE Paresthesia (part 1, 60 mg (N = 6)): 0 n (%)
- TEAE Pruritus (part 1, 60 mg (N = 6)): 0 n (%)
- TEAE Pyrexia (part 1, 60 mg (N = 6)): 4 (67) n (%)
- TEAE Rhinitis (part 1, 60 mg (N = 6)): 0 n (%)
- TEAE Thermal burn (part 1, 60 mg (N = 6)): 0 n (%)
- TEAE Thermohypoesthesia (part 1, 60 mg (N = 6)): 1 (17) n (%)
- Total no. participants with AEs (part 1, 60 mg (N = 6)): 6 (100) n (%)
- TEAE Agusia (part 1, 120 mg (N = 6)): 0 n (%)
- TEAE Back pain (part 1, 120 mg (N = 6)): 0 n (%)
- TEAE Burning sensation (part 1, 120 mg (N = 6)): 0 n (%)
- TEAE Chills (part 1, 120 mg (N = 6)): 1 (17) n (%)
- TEAE Dizziness (part 1, 120 mg (N = 6)): 1 (17) n (%)
- TEAE Dizziness postural (part 1, 120 mg (N = 6)): 1 (17) n (%)
- TEAE Dysgeusia (part 1, 120 mg (N = 6)): 0 n (%)
- TEAE Fatigue (part 1, 120 mg (N = 6)): 1 (17) n (%)
- TEAE Feeling cold (part 1, 120 mg (N = 6)): 1 (17) n (%)
- TEAE Feeling hot (part 1, 120 mg (N = 6)): 1 (17) n (%)
- TEAE Headache (part 1, 120 mg (N = 6)): 1 (17) n (%)
- TEAE Hematoma (part 1, 120 mg (N = 6)): 1 (17) n (%)
- TEAE Hyperhidrosis (part 1, 120 mg (N = 6)): 0 n (%)
- TEAE Hypoesthesia (part 1, 120 mg (N = 6)): 1 (17) n (%)
- TEAE Hypogeusia (part 1, 120 mg (N = 6)): 0 n (%)
- TEAE Nausea (part 1, 120 mg (N = 6)): 1 (17) n (%)
- TEAE Orthostatic hypotension (part 1, 120 mg (N = 6)): 0^a n (%)
- TEAE Paresthesia (part 1, 120 mg (N = 6)): 0 n (%)
- TEAE Pruritus (part 1, 120 mg (N = 6)): 1 (17) n (%)
- TEAE Pyrexia (part 1, 120 mg (N = 6)): 4 (67) n (%)
- TEAE Rhinitis (part 1, 120 mg (N = 6)): 0 n (%)
- TEAE Thermal burn (part 1, 120 mg (N = 6)): 0 n (%)
- TEAE Thermohypoesthesia (part 1, 120 mg (N = 6)): 4 (67) n (%)
- Total no. participants with AEs (part 1, 120 mg (N = 6)): 6 (100) n (%)
- TEAE Agusia (part 1, 225 mg (N = 6)): 2 (33) n (%)
- TEAE Back pain (part 1, 225 mg (N = 6)): 0 n (%)
- TEAE Burning sensation (part 1, 225 mg (N = 6)): 5 (83) n (%)
- TEAE Chills (part 1, 225 mg (N = 6)): 1 (17) n (%)
- TEAE Dizziness (part 1, 225 mg (N = 6)): 1 (17) n (%)
- TEAE Dizziness postural (part 1, 225 mg (N = 6)): 0 n (%)
- TEAE Dysgeusia (part 1, 225 mg (N = 6)): 0 n (%)
- TEAE Fatigue (part 1, 225 mg (N = 6)): 0 n (%)
- TEAE Feeling cold (part 1, 225 mg (N = 6)): 2 (33) n (%)
- TEAE Feeling hot (part 1, 225 mg (N = 6)): 5 (83) n (%)
- TEAE Headache (part 1, 225 mg (N = 6)): 2 (33) n (%)
- TEAE Hematoma (part 1, 225 mg (N = 6)): 0 n (%)
- TEAE Hyperhidrosis (part 1, 225 mg (N = 6)): 1 (17) n (%)
- TEAE Hypoesthesia (part 1, 225 mg (N = 6)): 0 n (%)
- TEAE Hypogeusia (part 1, 225 mg (N = 6)): 0 n (%)
- TEAE Nausea (part 1, 225 mg (N = 6)): 0 n (%)
- TEAE Orthostatic hypotension (part 1, 225 mg (N = 6)): 1 (17) n (%)
- TEAE Paresthesia (part 1, 225 mg (N = 6)): 3 (50) n (%)
- TEAE Pruritus (part 1, 225 mg (N = 6)): 1 (17) n (%)
- TEAE Pyrexia (part 1, 225 mg (N = 6)): 3 (50) n (%)
- TEAE Rhinitis (part 1, 225 mg (N = 6)): 0 n (%)
- TEAE Thermal burn (part 1, 225 mg (N = 6)): 3 (50) n (%)
- TEAE Thermohypoesthesia (part 1, 225 mg (N = 6)): 5 (83) n (%)
- Total no. participants with AEs (part 1, 225 mg (N = 6)): 6 (100) n (%)
- Participants with burning feeling (not physical burn) (part 1, 225-mg dose group): 5 participants
- Participants reporting at least 1 TEAE (part 1, of 59 participants receiving JNJ-39439335): 50 (85%) n (%)
- Participants with minor or first-degree burns (part 1, of the 89 participants who received JNJ-39439335 or placebo): 4 participants
- Thermohypoesthesia, participants (part 1, participants receiving JNJ-39439335): 23 (39%) n (%)
- Thermohypoesthesia, participants (part 2): 70%
- TEAE Disturbance in attention (part 2, 10 mg (N = 19)): 1 (5) n (%)
- TEAE Dizziness (part 2, 10 mg (N = 19)): 0 n (%)
- TEAE Dizziness postural (part 2, 10 mg (N = 19)): 0 n (%)
- TEAE Dysgeusia (part 2, 10 mg (N = 19)): 4 (21) n (%)
- TEAE Feeling cold (part 2, 10 mg (N = 19)): 9 (47) n (%)
- TEAE Feeling hot (part 2, 10 mg (N = 19)): 6 (32) n (%)
- TEAE Headache (part 2, 10 mg (N = 19)): 3 (16) n (%)
- TEAE Hyperhidrosis (part 2, 10 mg (N = 19)): 2 (11) n (%)
- TEAE Oropharyngeal pain (part 2, 10 mg (N = 19)): 1 (5) n (%)
- TEAE Paresthesia (part 2, 10 mg (N = 19)): 7 (37) n (%)
- TEAE Pyrexia (part 2, 10 mg (N = 19)): 8 (42) n (%)
- TEAE Thermal burn (part 2, 10 mg (N = 19)): 0 n (%)
- TEAE Thermohypoesthesia (part 2, 10 mg (N = 19)): 9 (47) n (%)
- Total no. participants with AEs (part 2, 10 mg (N = 19)): 17 (89) n (%)
- TEAE Disturbance in attention (part 2, 50 mg (N = 20)): 2 (10) n (%)
- TEAE Dizziness (part 2, 50 mg (N = 20)): 2 (10) n (%)
- TEAE Dizziness postural (part 2, 50 mg (N = 20)): 1 (5) n (%)
- TEAE Dysgeusia (part 2, 50 mg (N = 20)): 5 (25) n (%)
- TEAE Feeling cold (part 2, 50 mg (N = 20)): 9 (45) n (%)
- TEAE Feeling hot (part 2, 50 mg (N = 20)): 8 (40) n (%)
- TEAE Headache (part 2, 50 mg (N = 20)): 3 (15) n (%)
- TEAE Hyperhidrosis (part 2, 50 mg (N = 20)): 2 (10) n (%)
- TEAE Oropharyngeal pain (part 2, 50 mg (N = 20)): 1 (5) n (%)
- TEAE Paresthesia (part 2, 50 mg (N = 20)): 9 (45) n (%)
- TEAE Pyrexia (part 2, 50 mg (N = 20)): 11 (55) n (%)
- TEAE Thermal burn (part 2, 50 mg (N = 20)): 2 (10) n (%)
- TEAE Thermohypoesthesia (part 2, 50 mg (N = 20)): 12 (60) n (%)
- Total no. participants with AEs (part 2, 50 mg (N = 20)): 19 (95) n (%)
- Participants with minor burns of the mouth (part 2, 50-mg dose): 2 participants
- TEAE Disturbance in attention (part 2, Total (N = 20)): 2 (10) n (%)
- TEAE Dizziness (part 2, Total (N = 20)): 2 (10) n (%)
- TEAE Dizziness postural (part 2, Total (N = 20)): 2 (10) n (%)
- TEAE Dysgeusia (part 2, Total (N = 20)): 7 (35) n (%)
- TEAE Feeling cold (part 2, Total (N = 20)): 13 (65) n (%)
- TEAE Feeling hot (part 2, Total (N = 20)): 11 (55) n (%)
- TEAE Headache (part 2, Total (N = 20)): 5 (25) n (%)
- TEAE Hyperhidrosis (part 2, Total (N = 20)): 4 (20) n (%)
- TEAE Oropharyngeal pain (part 2, Total (N = 20)): 2 (10) n (%)
- TEAE Paresthesia (part 2, Total (N = 20)): 11 (55) n (%)
- TEAE Pyrexia (part 2, Total (N = 20)): 12 (60) n (%)
- TEAE Thermal burn (part 2, Total (N = 20)): 2 (10) n (%)
- TEAE Thermohypoesthesia (part 2, Total (N = 20)): 14 (70) n (%)
- Total no. participants with AEs (part 2, Total (N = 20)): 20 (100) n (%)
- Severe adverse events / withdrawals because of an adverse event (parts 1 and 2): no severe adverse events reported
- Tolerability (single oral doses up to 225 mg): well tolerated
